Data: ChEMBL document CHEMBL1149101, “New antibacterial agents derived from the DNA gyrase inhibitor cyclothialidine” (J Med Chem, 2004)
Converted amounts (≈) assume the structure as drawn.

Experiments:
Staphylococcus aureus [1] = assay: In vivo effective dose was determined in septicaemic mice (Staphylococcus aureus Smith) when administration iv; format: functional
How it was run: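 Compound given iv as a gelatine microsuspension at 1 and 3 h post-challenge, 5 mice per group. ED50 (mg/kg) from day-4 survival by probit analysis.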

Staphylococcus aureus [2] = assay: Minimum inhibitory concentration against Staphylococcus aureus Smith; format: functional
How it was run: (§1)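 NCCLS agar dilution on Mueller–Hinton agar, compound incorporated into melted medium at 50 °C. Inoculum about 10⁴ CFU/spot from diluted overnight cultures, multipoint-applied.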

Enterococcus faecalis [3] = assay: Minimum inhibitory concentration against Enterococcus faecalis 6; format: functional; how it was run: as §1
[4] = target: T1, DNA gyrase (Escherichia coli) (UniProt P0AES6+P0AES4)
Streptococcus pyogenes = assay: Minimum inhibitory concentration against Streptococcus pyogenes b15
Escherichia coli = assay: Minimum inhibitory concentration against Escherichia coli 25922; format: functional; how it was run: as §1
Staphylococcus aureus [5] = assay: Minimum inhibitory concentration against Staphylococcus aureus ATCC 25923; format: functional; how it was run: as §1
[6] = system: Staphylococcus epidermidis; assay: Minimum inhibitory concentration against Staphylococcus epidermidis 16/2; format: functional; how it was run: as §1
[7] = system: Stenotrophomonas maltophilia; assay: Minimum inhibitory concentration against Xanthomonas maltophilia AC739; format: functional; how it was run: as §1
Staphylococcus aureus [8] = assay: Minimum inhibitory concentration against Staphylococcus aureus; format: functional
[9] = Range for minimum inhibitory concentration against Staphylococcus aureus 0.5->[…]; format: functional
Staphylococcus aureus [10] = assay: Minimum inhibitory concentration against Staphylococcus aureus 887; format: functional
How it was run: (§2)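 Agar dilution per NCCLS in BB2 agar + 1% Isovitalex + 7.5% sheep blood + menadione, compound added to melted medium at 50 °C. About 10⁴ CFU/spot from diluted overnight cultures, multipoint-inoculated.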

Micrococcus luteus = assay: Minimum inhibitory concentration against Micrococcus luteus ATCC 8340; format: functional; how it was run: as §2
Neisseria meningitidis = assay: Minimum inhibitory concentration against Neisseria meningitides 69480; format: functional; how it was run: as §2
[11] = Range for minimum inhibitory concentration against Enterococcus faecalis;4-8; format: functional
Enterococcus faecalis [12] = assay: Minimum inhibitory concentration against Enterococcus faecalis; format: functional
How it was run: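 Agar dilution per NCCLS on Mueller–Hinton agar, strain E. faecalis 6 (listed as S. faecalis 6). Compound incorporated into melted medium at 50 °C just before pouring plates. Inoculum about 10⁴ CFU/spot from diluted overnight culture, applied with multipoint inoculator.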

[13] = Range for minimum inhibitory concentration against Enterococcus faecium; 2-8; format: functional
[14] = Range for minimum inhibitory concentration against Staphylococcus aureus; 0.06->64; format: functional
HeLa = assay: Cytotoxicity in HeLa cells; format: cell-based
[15] = Range for minimum inhibitory concentration against Staphylococcus aureus; 4->64; format: functional
[16] = Range for minimum inhibitory concentration against Enterococcus faecalis; 1-4; format: functional
[17] = Range for minimum inhibitory concentration against Staphylococcus aureus; 0.5-2; format: functional
[18] = Minimum inhibitory concentration against Enterococcus faecalis
Mus musculus = organism: Mus musculus; assay: Percentage of binding to the mice plasma protein was determined; format: functional
[19] = Range for minimum inhibitory concentration against Staphylococcus aureus; 0.5->[…]; format: functional
[20] = target: T1, DNA gyrase (Escherichia coli); assay: Maximum noneffective concentration against Escherichia coli DNA gyrase; format: protein-complex assay
How it was run: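 Gyrase A2B2 complex reconstituted from equimolar subunits (25 °C, 0.5 h). Relaxed pUC18 DNA incubated with enzyme at 37 °C for 0.5 h, compound 0.001–100 μg/mL. Products resolved on 0.8% agarose gel. MNEC, read visually, is the highest concentration still allowing complete plasmid supercoiling.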

[21] = Staphylococcus aureus, read-out: MIC
[22] = Streptococcus pyogenes, read-out: MIC
[23] = Staphylococcus aureus, ATCC 25923, read-out: MIC

SMILES | MIC (Staphylococcus aureus [2]; [21]) [µg/mL] | MIC (Enterococcus faecalis [3]) [µg/mL] | MNEC [4] [µg/mL] | MIC (Streptococcus pyogenes; [22]) [µg/mL] | MIC (Escherichia coli) [µg/mL] | MIC (Staphylococcus aureus [5]; [23]) [µg/mL] | MIC [6] [µg/mL] | MIC [7] [µg/mL] | MIC50 (Staphylococcus aureus [8]) [µg/mL] | MIC90 (Staphylococcus aureus [8]) [µg/mL] | further results
COc1cc(O)c2c(c1C)C(=O)O[C@H](CO)CCC/C(S)=N/[C@H](c1nc(C)no1)CSC2 | 0.5 (≈ 1.04 µM) | 0.5 (≈ 1.04 µM) | 0.005 | 0.5 (≈ 1.04 µM) | > 64 | 0.5 (≈ 1.04 µM) | < 0.12 | 4 (≈ 8.31 µM) |  |  | ED50 (Staphylococcus aureus [1]): 8.5 mg/kg
CN(C)[C@@H]1C(O)=C(C(N)=O)C(=O)[C@@]2(O)C(O)=C3C(=O)c4c(O)cccc4[C@@](C)(O)[C@H]3C[C@@H]12 [TETRACYCLINE] |  |  |  |  |  |  |  |  | > 16 | > 16 | Range [9]: 16 µg/mL
COC(=O)[C@@H]1CSCc2c(O)cc(O)c(C)c2C(=O)OCC(NC(=O)OC(C)(C)C)C(=O)N1 (stereo partly drawn) | 128 (≈ 264 µM) | 64 (≈ 132 µM) | 0.2 | 32 (≈ 66 µM) | > 64 | > 64 | 64 (≈ 132 µM) | > 64 |  |  | MIC (Staphylococcus aureus [10]): > 64 µg/mL; MIC (Streptococcus pyogenes): 64 µg/mL (≈ 132 µM); MIC (Micrococcus luteus): 16 µg/mL (≈ 33 µM); MIC (Neisseria meningitidis): 16 µg/mL (≈ 33 µM)
CO[C@@H]1[C@@H](OC(N)=O)[C@@H](O)[C@H](Oc2ccc3c(O)c(NC(=O)c4ccc(O)c(CC=C(C)C)c4)c(=O)oc3c2C)OC1(C)C [NOVOBIOCIN] | 0.12 (≈ 0.196 µM) | 4 (≈ 6.53 µM) |  | 1 (≈ 1.63 µM) | > 64 | 0.25 (≈ 0.408 µM) | 0.25 (≈ 0.408 µM) | > 64 |  |  | ED50 (Staphylococcus aureus [1]): 3 mg/kg; Range [11]: 8 µg/mL; MIC50 (Enterococcus faecalis [12]): 4 µg/mL (≈ 6.53 µM); MIC90 (Enterococcus faecalis [12]): 8 µg/mL (≈ 13.1 µM); Range [13]: 8 µg/mL
C[C@@H](O)[C@H]1C(=O)N2C(C(=O)O)=C(SCCNC=N)C[C@H]12 [IMIPENEM ANHYDROUS] |  |  |  |  |  |  |  |  | 4 (≈ 13.4 µM) | 16 (≈ 53.4 µM) | Range [14]: 64 µg/mL
COC(=O)[C@@H]1CSCc2c(O)cc(OC)c(C)c2C(=O)OCC(NC(=O)OC(C)(C)C)C(=O)N1 (stereo partly drawn) | 128 (≈ 257 µM) | 64 (≈ 128 µM) | 0.2 | 64 (≈ 128 µM) | > 64 | > 64 | 64 (≈ 128 µM) | > 64 |  |  | MIC (Staphylococcus aureus [10]): 64 µg/mL (≈ 128 µM); MIC (Streptococcus pyogenes): 64 µg/mL (≈ 128 µM); MIC (Micrococcus luteus): 16 µg/mL (≈ 32.1 µM); MIC (Neisseria meningitidis): 16 µg/mL (≈ 32.1 µM)
COC(=O)[C@@H]1CSCc2c(O)cc(OC)c(C)c2C(=O)OCCCCC(=O)N1 | 2 (≈ 4.86 µM) | 4 (≈ 9.72 µM) | 0.05 | 4 (≈ 9.72 µM) | > 64 | 4 (≈ 9.72 µM) | 1 (≈ 2.43 µM) | 16 (≈ 38.9 µM) |  |  | MIC (Staphylococcus aureus [2]): 2 µg/mL (≈ 4.86 µM); IC50 (HeLa): > 50 µg/mL; MIC (Staphylococcus aureus [5]): 4 µg/mL (≈ 9.72 µM)
COc1cccc(OC)c1C(=O)N[C@@H]1C(=O)N2[C@@H]1SC(C)(C)[C@@H]2C(=O)O [METHICILLIN] |  |  |  |  |  |  |  |  | 32 (≈ 84.1 µM) | > 64 | Range [15]: 64 µg/mL
CN[C@H](CC(C)C)C(=O)N[C@H]1C(=O)N[C@@H](CC(N)=O)C(=O)N[C@H]2C(=O)N[C@H]3C(=O)N[C@H](C(=O)N[C@H](C(=O)O)c4cc(O)cc(O)c4-c4cc3ccc4O)[C@H](O)c3ccc(c(Cl)c3)Oc3cc2cc(c3O[C@@H]2O[C@H](CO)[C@@H](O)[C@H](O)[C@H]2O[C@H]2C[C@](C)(N)[C@H](O)[C@H](C)O2)Oc2ccc(cc2Cl)[C@H]1O [VANCOMYCIN] |  |  |  |  | > 64 |  |  | > 64 | 1 (≈ 0.69 µM) | 2 (≈ 1.38 µM) | ED50 (Staphylococcus aureus [1]): 1.5 mg/kg; Range [16]: 4 µg/mL; Range [17]: 2 µg/mL; MIC90 [18]: 4 µg/mL (≈ 2.76 µM); MIC50 (Enterococcus faecalis [12]): 2 µg/mL (≈ 1.38 µM); Activity (Mus musculus): 25%
O=C(O)c1cn(C2CC2)c2cc(N3CCNCC3)c(F)cc2c1=O [CIPROFLOXACIN] |  |  |  |  |  |  |  |  | 0.5 (≈ 1.51 µM) | > 16 | Range [19]: 16 µg/mL
COC(=O)[C@@H]1CSCc2c(O)cc(OC)c(C)c2C(=O)OCCC(=O)N1 | 64 (≈ 167 µM) | > 64 | 0.25 |  | > 64 | > 64 | 8 (≈ 20.9 µM) | > 64 |  |  | MIC (Staphylococcus aureus [10]): > 64 µg/mL; MIC (Micrococcus luteus): 16 µg/mL (≈ 41.7 µM); MIC (Staphylococcus aureus [5]): 64 µg/mL (≈ 167 µM); MNEC [20]: 0.5 µg/mL; MIC (Neisseria meningitidis): 32 µg/mL (≈ 83.5 µM)
CC[C@H]1OC(=O)[C@H](C)[C@@H](O[C@H]2C[C@@](C)(OC)[C@@H](O)[C@H](C)O2)[C@H](C)[C@@H](O[C@@H]2O[C@H](C)C[C@H](N(C)C)[C@H]2O)[C@](C)(O)C[C@@H](C)C(=O)[C@H](C)[C@@H](O)[C@]1(C)O [ERYTHROMYCIN] |  |  |  |  |  |  |  |  | > 16 | > 16 | Range [19]: 16 µg/mL
COC(=O)[C@@H]1CSCc2c(O)cc(OC)c(C)c2C(=O)OCC/C(S)=N/1 | 2 (≈ 5.01 µM) | 4 (≈ 10 µM) | 0.05 | 4 (≈ 10 µM) | > 64 | 2 (≈ 5.01 µM) | 0.5 (≈ 1.25 µM) | 8 (≈ 20 µM) |  |  | MIC (Staphylococcus aureus [2]): 2 µg/mL (≈ 5.01 µM); MIC (Staphylococcus aureus [5]): 2 µg/mL (≈ 5.01 µM)
